Source: PubChem
Efflux pump mplx – antifungal efflux pump inhibition, Nile Red retention. S. cerevisiae Candida pump triplex. inhibition, % at 10 µM. 330,000 tested, 0.44% active;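 active = plate passing quality check with inhibition over a set limit, or well fluorescence over plate mean plus 4 SD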;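 note: Nile Red retained in pooled yeast measured as flow cytometry median fluorescence; 0% = buffer negative control and 100% = Enniatin B positive control; higher means more Nile Red kept so more efflux inhibition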
SMARCA2 activ – increases SMARCA2 function in MMTV reporter cells | MG213 cells, MMTV-luciferase reporter, dexamethasone, overnight | activation, % at 9.1 µM | 370,000 tested, 1% active; in the data active = activation above about 7.8%;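 note: 0% = vehicle wells and 100% = reference activator wells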
TAG inh – inhibitors of triacylglycerol accumulation. H9c2 cells, Nile Red lipid (TAG) fluorescence; cells loaded with 200 µM oleic acid. 230,000 tested, 0.66% active. AID 651582. inhibition, % at 12.5 µM;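 active = pattern-corrected inhibition of lipid staining of at least 50% with the nuclear-stain viability signal not falling by more than 50%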;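 note: 0% = DMSO wells and 100% = triacsin C control wells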
AHR act – activators of human aryl hydrocarbon receptor | P35869 | AHR-responsive luciferase reporter cells, luminescence | activation, % at 5 µM | 320,000 tested, 2.5% active; in the data active = activation above about 47%;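 note: 0% = vehicle wells and 100% = reference agonist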
Target sequence (P35869 whole entry, looked up): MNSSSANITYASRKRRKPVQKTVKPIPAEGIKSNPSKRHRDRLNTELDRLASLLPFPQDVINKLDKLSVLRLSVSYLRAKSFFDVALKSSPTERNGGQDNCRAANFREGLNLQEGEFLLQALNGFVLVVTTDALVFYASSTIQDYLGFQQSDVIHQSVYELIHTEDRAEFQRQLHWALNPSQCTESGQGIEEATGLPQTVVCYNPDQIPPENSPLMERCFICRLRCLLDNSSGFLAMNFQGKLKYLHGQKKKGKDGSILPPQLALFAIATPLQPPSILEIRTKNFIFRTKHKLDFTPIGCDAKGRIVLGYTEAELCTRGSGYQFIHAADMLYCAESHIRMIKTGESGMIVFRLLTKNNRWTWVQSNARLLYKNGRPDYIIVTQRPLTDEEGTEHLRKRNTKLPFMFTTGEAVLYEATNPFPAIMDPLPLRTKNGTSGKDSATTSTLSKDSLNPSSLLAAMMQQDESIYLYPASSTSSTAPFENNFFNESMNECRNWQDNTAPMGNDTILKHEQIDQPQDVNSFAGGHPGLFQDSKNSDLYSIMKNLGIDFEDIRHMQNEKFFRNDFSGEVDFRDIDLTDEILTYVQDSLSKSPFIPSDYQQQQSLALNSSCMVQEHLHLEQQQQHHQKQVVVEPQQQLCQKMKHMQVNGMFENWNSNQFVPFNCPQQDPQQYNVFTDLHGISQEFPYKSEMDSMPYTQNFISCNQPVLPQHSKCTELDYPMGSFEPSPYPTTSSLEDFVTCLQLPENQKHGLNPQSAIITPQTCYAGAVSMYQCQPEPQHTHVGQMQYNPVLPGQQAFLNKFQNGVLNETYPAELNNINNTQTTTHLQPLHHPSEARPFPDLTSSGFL
TbMetRS inhib – Trypanosoma brucei MetRS inhibition; 360,000 tested, 0.4% active; AID 624268; inhibition, % at 11.9 µM; purified T. brucei MetRS, ATP depletion, Kinase-Glo luminescence;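 active = inhibition above a per-plate cutoff of the control wells' mean inhibition plus 3 SD, cut at about 5.5% in these data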;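 note: 0% = DMSO wells median and 100% = median of wells with control inhibitor compound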
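Dosing: 11.9 µM compound single dose, 0.9% DMSO; Assay system: purified T. brucei MetRS enzyme; Measured by: Kinase-Glo luciferase luminescence reporting remaining unconsumed ATP; Schedule: 15 min plus 2 h at 25 °C.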
SMARCA2 conf – confirmation of SMARCA2 (BRM) function activators; shares compounds with SMARCA2 activ; MG213 cells, MMTV-luciferase with dexamethasone, luminescence, overnight; MG213 cells expressing E1A, Rb sequestered; DMSO wells 0%, reference activator 100%; activation, % at 9.1 µM; 3,500 tested, 30% active; AID 652260;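 active = activation above its plate's cutoff, the mean activation of tested wells plus 3 SD, cut at about 7.9% in these data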
GAL4-VP16 Luc – GAL4-VP16 reporter activation counter-screen. HEK293 GAL4-VP16 pG5luc reporter, luciferase luminescence; scaled: DMSO wells 0%, SAHA wells 100%. 3,500 tested, 41% active. activation, % at 9.1 µM. shares compounds with SMARCA2 activ;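 active = activation above the solvent-only control well mean plus 3 SD, averaged across control plates, cut at about 5.2% in these data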
Numbers without * were called inactive; . = not tested or not shown. Sampled rows, rich in hits. Any-hit rate of the full collection: about 4.1%.

SMILES	Efflux pump mplx	SMARCA2 activ	TAG inh	AHR act	TbMetRS inhib	SMARCA2 conf	GAL4-VP16 Luc
CCC(C)c1ccc(OCCN2CCCC2)cc1 (stereo not drawn)	0	9.2*	7	2	-1	3	1
COCCNC(=O)c1ccc2c(c1)NC(=O)CS2	0	1	.	2	0	.	.
O=C(Nc1ccc2c(c1)OCCO2)N1CCOCC1	0	9.7*	2	12	-1	0	3
Cc1ccc(NNC(=O)c2c(F)cccc2Cl)cc1C	0	8.1*	-6	4	0	1	1
O=C(CC1NC2CCCCC2NC1=O)Nc1ccc2c(c1)OCO2 (stereo not drawn)	0	11*	-12	2	0	-1	0
O=C(Cn1cc(C(F)(F)F)ccc1=O)N1CCc2ccccc2C1	0	8.0*	7	-1	0	4	1
CC(C)N1C(=O)S/C(=C\c2ccc(-c3ccc(Cl)c(C(=O)O)c3)o2)C1=O	0	15*	0	5	0	12*	13*
CC(C)n1nnnc1C1c2ccccc2C(=O)N1CCc1c[nH]c2ccccc12 (stereo not drawn)	.	3	.	.	-1	.	.
CCOC(=O)[C@]12CCCCC/C=C\1N(CCc1ccc(Cl)cc1)C(=O)[C@H]2CC(=O)NCc1ccccc1	.	-5	.	.	.	.	.
CNC(C)C#Cc1ccc2c(=O)c3ccccc3oc2c1 (stereo not drawn)	0	9.2*	5	18	0	13*	4
N#Cc1cccc(NCC(=O)Nc2ccc3c(c2)OCCO3)c1	0	9.8*	15	8	0	8	3
COC(=O)[C@H](Cc1ccccc1)N[C@H](c1ccc(OC)cc1)[C@@H](O)Cc1ccccc1	.	1	.	.	.	.	.
O=C(Nc1ccc2c(c1)OCCO2)NC12CC3CC(CC(C3)C1)C2	0	20*	24	15	-1	12*	11*
CCOc1ccccc1N1CCN(C(=S)NCc2ccco2)CC1	0	8.1*	.	8	0	1	0
COc1ccc(C(=O)N[C@H](C(=O)Nc2nc3ccccc3[nH]2)C(C)C)cc1	0	13*	48	18	0	12*	15*
O=C(Cc1ccccc1)NCCc1ccc(Cl)cc1Cl	0	.	.	0	0	.	.
Cc1cc(C)cc(N(CC(=O)NC2CCC(C)CC2)S(=O)(=O)c2ccc(C)c(C)c2)c1 (stereo not drawn)	.	1	.	.	.	.	.
O=C(NCc1cccnc1)Nc1ccc(Cl)c(Cl)c1	0	8.1*	.	27	1	1	3
CC(=O)Cc1nsc(Nc2ccc(F)cc2)n1	0	-1	2	6	-1	.	.
CN=C1S/C(=C\c2ccc(O)c(OC)c2)C(=O)N1C	0	8.9*	17	-1	0	7	14*
O=C1c2ccccc2CN1c1ccccc1	0	9.7*	11	-6	-2	11*	9.8*
CC1(C)Cc2c(sc(NC(=O)c3ccc(C(=O)c4ccccc4)cc3)c2C(N)=O)C(C)(C)N1	0	-2	20	-1	0	.	.
COc1ccc(Nc2nc(N)nc(CSc3nccn3C)n2)cc1	0	8.7*	.	34	0	6	8.2*
Cn1cccc1C(=O)NCC1COc2ccccc2O1 (stereo not drawn)	.	11*	0	.	0	10*	7.1*
CCCN(CC1CC1)c1c2c(nc3ncnn13)CCCC2	.	-5	.	.	.	.	.
SMILES	Efflux pump mplx	SMARCA2 activ	TAG inh	AHR act	TbMetRS inhib	SMARCA2 conf	GAL4-VP16 Luc
CCCCOCCCNC(=O)C[C@@H]1C(=O)N(Cc2ccc(OC)cc2)C2=CCN(C(=O)OC(C)(C)C)C[C@]21C(=O)OCC	.	-2	.	.	.	.	.
Cc1ccc2nc(SCC(=O)c3ccc(O)cc3O)[nH]c2c1	0	8.6*	14	32	1	6	10*
O=C(c1[nH]ncc1-c1ccccc1)C1CO1 (stereo not drawn)	0	3	15	0	0	.	.
Cc1cc(C(=O)CSc2nnc(N)s2)c(C)n1Cc1ccco1	0	12*	-14	4	0	5	5
O=C(CCc1ccccc1)Nc1ccc2c(c1)OCCO2	0	8.2*	3	22	-1	10*	11*
Cn1c(SCC2CCC2)nnc1-c1ccco1	.	2	.	.	.	.	.
Cc1ccc2nc(NC(=S)NC(=O)c3ccco3)sc2c1	0	17*	.	9	0	9.5*	15*
O=C(NCCC1=CCCCC1)c1ccc([N+](=O)[O-])cc1	1	9.5*	-8	19	1	13*	12*
O=C(CCNC(=O)c1ccc([N+](=O)[O-])cc1)NCCC1=CCCCC1	0	-1	1	1	0	.	.
COc1ccccc1/C=N\NC(=O)c1cccc(S(=O)(=O)N(C)C)c1	.	-4	.	.	.	.	.
CC(C)C[C@@H]1COc2cc(NCCCN3CCOCC3)ccc2S(=O)(=O)N1	.	-5	.	.	.	.	.
CCN1CCc2c(sc(NC(=S)NC(=O)c3ccco3)c2C(N)=O)C1	0	9.8*	-16	7	0	0	3
COc1ccc2nc(C)cc(Nc3ccc(N4CCN(C)CC4)cc3)c2c1	0	74*	.	16	0	133*	-1
C=CCN1C(=O)/C(=C/c2ccc(O)c(OC)c2)S/C1=N/c1nccs1	0	11*	.	1	-1	2	1
COCCCNC(=O)Cn1nc(Cc2ccncc2)c2ccccc2c1=O	.	-2	.	.	.	.	.
CS(=O)(=O)Nc1cccc(C2=NN(S(C)(=O)=O)C(c3ccc4c(c3)OCO4)C2)c1 (stereo not drawn)	0	9.1*	.	6	0	6	7.1*
Cn1c(=O)c(=O)n(C)c2cc(S(=O)(=O)N3CCCC3C(=O)Nc3ccccc3F)ccc21 (stereo not drawn)	0	0	-4	0	0	.	.
CCc1nc(C)cc2c1sc1ccccc12	0	10.0*	-19	-1	1	11*	1
N#CC1=C(N)C2=C(N3CCCCC3)CCCC2C1(C#N)C#N (stereo not drawn)	0	.	-1	2	0	.	.
COC(=O)[C@]12C[C@H](CC(=O)NCc3ccccc3)C(=O)N(Cc3ccc(Cl)cc3Cl)C1=C[C@H](C(C)C)O[C@@H]2C1CC1	.	-3	.	.	.	.	.
C=COCCNC(=O)Nc1ccc(Cl)c(Cl)c1	0	8.2*	.	5	-1	1	2
COc1cccc(C2NC(=S)N(Cc3ccccc3)C(C)=C2C(C)=O)c1 (stereo not drawn)	.	0	.	.	.	.	.
CN(C)Cc1c(C(C)(C)O)[nH]c2cc(F)ccc12	.	2	.	.	.	.	.
N#CC(C#N)=Cc1ccc(NC(=O)c2ccc(Br)cc2)cc1	0	9.2*	2	5	0	4	5
O=S1(=O)c2ccc(N3CCSCC3)cc2Oc2ccccc2CN1Cc1cn(Cc2cccc(F)c2)nn1	.	-4	.	.	.	.	.
